Results published in ChEMBL document CHEMBL1155549, “Sialic acid-mimic peptides as hemagglutinin inhibitors for anti-influenza therapy” (J Med Chem, 2010).
Activity calls are given as the source filed them. No cut-off for these calls is given here. Where a SMILES comes first, the peptide text is derived from it. The star is where a group is joined. Biotin = O=C1N[C@H]2[C@H](CS[C@H]2CCCCC(=O)*)N1

Legend:
[1] = system: Influenza A virus (A/Wuhan/359/1995(H3N2)); test: Binding affinity to Influenza A virus (A/Wuhan/359/1995 (H3N2)) hemagglutininin by scintillation proximity assay
[2] = system: Influenza A virus (A/New Caledonia/20/1999(H1N1)); test: (§1) Binding affinity to Influenza A virus (A/New Caledonia/20/1999 (H1N1)) hemagglutininin by avidin-biotin peroxidase complex method
How it was run: (§2)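 HA was coated at 70 μg/mL overnight at 4 °C and blocked with 1% BSA/PBS. C-terminally biotinylated peptides (5-400 μM) were added for 2 h. After PBS washes, peroxidase-streptavidin was added for 1 h, and o-phenylenediamine colour was read as ΔA at 492 nm, in triplicate. Kd came from a Scatchard plot over 20-200 μM peptide.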

[3] = system: Influenza A virus (A/Wyoming/03/2003(H3N2)); test: (§3) Binding affinity to Influenza A virus (A/Wyoming/03/2003 (H3N2)) hemagglutininin by avidin-biotin peroxidase complex method; how it was run: as §2
[4] = as §1; how it was run: as §2
[5] = as §3; how it was run: as §2

Compound	Activity [1]	Activity [2]	Activity [3]	Kd [4]	Kd [5]
CSCC[C@H](NC(=O)[C@@H](NC(=O)[C@@H]1CCCN1C(=O)[C@H](CO)NC(=O)[C@H](CC(C)C)NC(=O)[C@H](CCCNC(=N)N)NC(=O)[C@@H](C)N)[C@@H](C)O)C(=O)N[C@H](C(=O)N[C@@H](Cc1cnc[nH]1)C(=O)N1CCC[C@H]1C(=O)N[C@@H](CC(N)=O)C(=O)NCC(=O)N[C@@H](C)C(=O)N[C@@H](CCC(N)=O)C(=O)N1CCC[C@H]1C(=O)O)C(C)C	Active	–	–	–	–
CSCC[C@H](NC(=O)[C@@H](NC(=O)[C@H](CCCNC(=N)N)NC(=O)[C@@H]1CCCN1C(=O)[C@H](CC(C)C)NC(=O)[C@H](CCCNC(=N)N)NC(=O)[C@H](C)N)[C@@H](C)O)C(=O)N[C@H](C(=O)N[C@@H](Cc1cnc[nH]1)C(=O)N1CCC[C@H]1C(=O)N[C@@H](C)C(=O)N1CCC[C@H]1C(=O)N[C@@H](C)C(=O)N[C@@H](CCC(N)=O)C(=O)N1CCC[C@H]1C(=O)N[C@@H](CCCCNC(=O)CCCC[C@@H]1SC[C@@H]2NC(=O)N[C@@H]21)C(N)=O)C(C)C (H-ARLPRTMVHPAPAQPK(Biotin)-NH2)	–	inactive	inactive	–	–
CC(C)C[C@H](NC(=O)[C@H](CCCNC(=N)N)NC(=O)[C@H](C)N)C(=O)N1CCC[C@H]1C(=O)N[C@@H](CCCNC(=N)N)C(=O)N[C@H](C(=O)N[C@@H](C)C(=O)N[C@H](C(=O)N[C@@H](Cc1cnc[nH]1)C(=O)N1CCC[C@H]1C(=O)N[C@@H](CCCCN)C(=O)N1CCC[C@H]1C(=O)N[C@@H](C)C(=O)N[C@@H](CCC(N)=O)C(=O)N1CCC[C@H]1C(=O)N[C@@H](CCCCNC(=O)CCCC[C@@H]1SC[C@@H]2NC(=O)N[C@@H]21)C(N)=O)C(C)C)[C@@H](C)O (H-ARLPRTAVHPKPAQPK(Biotin)-NH2)	–	inactive	inactive	–	–
H-ARLPRTMVHPKPAQP-NH2	Dose-dependent effect	–	–	31 µM	22 µM
